In ChEMBL document CHEMBL1125363, “Novel piperidine sigma receptor ligands as potential antipsychotic drugs” (J Med Chem, 1992):

Key:
Mus musculus [1] = species: Mus musculus; assay: Oral potency tested by using anti-mescaline test; type: functional
How it was run: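 Mice; mescaline was given to evoke hallucinogen-type behaviour, and the test compound was dosed orally to antagonise it. Potency is the ED50 in mg/kg po. Some ED50s are the average of three measurements.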

[2] = biological target: Serotonin 2 (5-HT2) receptor (Mus musculus, UniProt Q02152+P34968+P35363); assay: In vitro binding affinity for serotonin 5-hydroxytryptamine (5-HT) 2 receptors; type: protein assay
[3] = biological target: Sigma non-opioid intracellular receptor 1 (Mus musculus, UniProt O55242); assay: In vitro binding affinity for the mouse sigma opioid receptor
D(2) dopamine receptor = D(2) dopamine receptor (Mus musculus, UniProt P61168); assay: In vitro binding affinity towards dopamine receptor D2
Mus musculus [4] = species: Mus musculus; assay: Potency was tested using Anti mescaline test(Intra peritoneal); type: functional
How it was run: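 Mouse mescaline-antagonism test with the test compound given intraperitoneally. Read-out is the ED50 in mg/kg ip.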

[5] = Oral potency by using Anti aggression test; type: functional
How it was run: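 Mice were held in prolonged isolation, then exposed to intruders. The aggressive response was scored after oral dosing of the test compound. Potency is the ED50 in mg/kg po.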

Rattus norvegicus = species: Rattus norvegicus; assay: Oral potency tested using 5HTP induced head twitch test; type: functional
Mus musculus [6] = species: Mus musculus; assay: Oral potency tested using apomorphine induced climbing test; type: functional

Sequence of Sigma non-opioid intracellular receptor 1 (O55242 whole entry): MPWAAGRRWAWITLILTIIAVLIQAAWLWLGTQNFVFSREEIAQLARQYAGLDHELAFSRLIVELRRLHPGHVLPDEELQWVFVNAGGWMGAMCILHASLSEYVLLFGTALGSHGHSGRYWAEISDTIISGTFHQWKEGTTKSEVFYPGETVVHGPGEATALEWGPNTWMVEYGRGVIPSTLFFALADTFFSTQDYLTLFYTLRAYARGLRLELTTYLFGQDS
Sequence of D(2) dopamine receptor (P61168 whole entry): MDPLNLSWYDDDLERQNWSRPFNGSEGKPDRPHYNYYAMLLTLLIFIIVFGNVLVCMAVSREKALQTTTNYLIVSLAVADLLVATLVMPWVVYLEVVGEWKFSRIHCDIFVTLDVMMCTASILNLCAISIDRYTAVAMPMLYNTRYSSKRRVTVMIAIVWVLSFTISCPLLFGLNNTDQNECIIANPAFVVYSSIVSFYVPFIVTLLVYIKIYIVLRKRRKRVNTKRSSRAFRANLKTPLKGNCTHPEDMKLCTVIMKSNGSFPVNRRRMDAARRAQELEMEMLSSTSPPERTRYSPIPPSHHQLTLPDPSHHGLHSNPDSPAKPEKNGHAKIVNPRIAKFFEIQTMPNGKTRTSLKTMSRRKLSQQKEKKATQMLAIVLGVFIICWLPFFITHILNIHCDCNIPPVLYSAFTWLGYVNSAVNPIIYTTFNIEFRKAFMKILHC

| SMILES | ED50 (Mus musculus [1]) | Ki [2] | Ki [3] | IC50 (D(2) dopamine receptor) | ED50 (Mus musculus [4]) | ED50 [5] | ED50 (Rattus norvegicus) | ED50 (Mus musculus [6]) |
| --- | --- | --- | --- | --- | --- | --- | --- | --- |
| O=C(CC1CCN(CCc2ccccc2)CC1)c1ccc(F)cc1 | 4.1 mg/kg | 8 nM | 8 nM | 42 nM |  |  |  |  |
| Fc1ccc(COCC2CCN(Cc3ccncc3)CC2)cc1.O=C(O)/C=C/C(=O)O |  |  | 2 nM | > 10000 nM | < 10 mg/kg |  |  |  |
| O.O=C(CC1CCN(CCc2c[nH]c3ccccc23)CC1)c1ccc(F)cc1 | < 10 mg/kg | 3.6 nM | 26 nM | 7 nM |  |  |  |  |
| O.O=C(CC1CCN(Cc2ccccc2)CC1)c1ccc(C(F)(F)F)cc1 | > 10 mg/kg | > 1000 nM | 10 nM | 4670 nM |  |  |  |  |
| O.O=C(CC1CCN(Cc2ccccc2)CC1)c1ccc(CO)cc1 | > 30 mg/kg | 438 nM | 31 nM | > 10000 nM |  |  |  |  |
| COc1ccc(COCC2CCN(Cc3ccccc3)CC2)cc1.O=C(O)/C=C\C(=O)O | > 30 mg/kg | 287 nM | 3.5 nM | 26000 nM |  |  |  |  |
| Fc1ccc(COCC2CCN(Cc3ccccc3)CC2)cc1.O=C(O)/C=C\C(=O)O | 14 mg/kg | 272 nM | 2 nM | 3900 nM |  |  |  |  |
| CS(=O)(=O)c1ccc(OCC2CCN(CC3CC3)CC2)cc1 | > 30 mg/kg | 1135 nM | 53 nM | > 10000 nM |  |  |  |  |
| O=C(O)/C=C\C(=O)O.c1ccc(CCCOC2CCN(Cc3ccccc3)CC2)cc1 |  |  | 2 nM | 8100 nM | < 10 mg/kg |  |  |  |
| CSc1ccc(C(=O)CC2CCN(Cc3ccccc3)CC2)cc1 | > 30 mg/kg | 208 nM | 8 nM | 715 nM |  |  |  |  |
| O=C(CC1CCN(CCc2ccc(C(F)(F)F)cc2)CC1)c1ccc(F)cc1 | < 10 mg/kg | 3.3 nM | 9 nM | 10 nM |  |  |  |  |
| Fc1ccc(CN2CCC(COc3ccc(F)cc3)CC2)cc1 | 5.9 mg/kg | 38 nM | 8 nM | 1070 nM |  |  |  |  |
| O.OCc1ccc(OCC2CCN(CC3CC3)CC2)cc1 | > 30 mg/kg | > 100 nM | 35 nM | > 10000 nM |  |  |  |  |
| Fc1ccc(COCC2CCN(CCc3ccccc3)CC2)cc1.O=C(O)/C=C\C(=O)O | 15 mg/kg | 24 nM | 4 nM | 560 nM |  |  |  |  |
| COc1ccc(OCC2CCN(Cc3ccccc3)CC2)cc1 | > 30 mg/kg | 55 nM | 3 nM | > 10000 nM |  |  |  |  |
| O.OC(CC1CCN(Cc2ccccc2)CC1)c1ccc2ccccc2c1 (stereo unspecified) | > 10 mg/kg | > 100 nM | 31 nM | 3330 nM |  |  |  |  |
| O=S(=O)(CC1CCN(CCC2CC2)CC1)c1ccc(F)cc1 | 6.4 mg/kg | 745 nM | 28 nM | > 10000 nM |  |  |  |  |
| O.c1ccc2c(OCC3CCN(CC4CC4)CC3)ccnc2c1 | 19.2 mg/kg | > 100 nM | 50 nM | 4850 nM |  |  |  |  |
| O.O=C(O)/C=C\C(=O)O.c1ccc(CN2CCC(COCc3ccc(-c4ccccc4)cc3)CC2)cc1 |  | 47 nM | 20 nM | 1850 nM | 10 mg/kg |  |  |  |

| SMILES | ED50 (Mus musculus [1]) | Ki [2] | Ki [3] | IC50 (D(2) dopamine receptor) | ED50 (Mus musculus [4]) | ED50 [5] | ED50 (Rattus norvegicus) | ED50 (Mus musculus [6]) |
| --- | --- | --- | --- | --- | --- | --- | --- | --- |
| O.O=C(O)/C=C\C(=O)O.c1ccc(CN2CCC(COc3cccnc3)CC2)cc1 | > 30 mg/kg | > 10000 nM | 5 nM | > 10000 nM |  |  |  |  |
| Fc1ccc(-c2ccc(OCC3CCN(CC4CC4)CC3)cc2)cc1 | < 30 mg/kg | 396 nM | 83 nM | > 10000 nM |  |  |  |  |
| c1ccc(OCC2CCN(CC3CC3)CC2)cc1 | 30 mg/kg | 53 nM | 7 nM | 3170 nM |  |  |  |  |
| O.OC(CC1CCN(Cc2ccccc2)CC1)c1cccs1 (stereo unspecified) | > 30 mg/kg | 446 nM | 5 nM | 3720 nM |  |  |  |  |
| O.c1ccc2cc(OCC3CCN(CC4CC4)CC3)ccc2c1 |  | > 100 nM | 5 nM | 2960 nM | > 10 mg/kg |  |  |  |
| O.O=C(Cc1ccc(F)cc1)C1CCN(Cc2ccncc2)CC1.O=C(O)/C=C\C(=O)O | 10 mg/kg | 1705 nM | 7 nM | > 10000 nM |  | 38 mg/kg | 28 mg/kg |  |
| c1ccc(Oc2ccc(OCC3CCN(CC4CC4)CC3)cc2)cc1 | > 30 mg/kg | 584 nM | 24 nM | > 10000 nM |  |  |  |  |
| O=C(O)/C=C\C(=O)O.c1ccc(CCCOCC2CCN(Cc3ccccc3)CC2)cc1 |  | 260 nM | 3.2 nM | 839 nM | < 10 mg/kg |  |  |  |
| O.O=C(CC1CCN(Cc2ccccc2)CC1)c1ccc(O)cc1 | > 30 mg/kg | > 1000 nM | 18 nM | 1340 nM |  |  |  |  |
| O=C(O)/C=C\C(=O)O.c1ccc(CN2CCC(COC3CC3)CC2)cc1 | > 30 mg/kg | > 10000 nM | 2 nM | > 10000 nM |  |  |  |  |
| Fc1ccc(OCC2CCN(CCC3CC3)CC2)cc1.O=C(O)/C=C/C(=O)O | 3.1 mg/kg |  | 3 nM | 428 nM |  | 4.5 mg/kg | < 10 mg/kg |  |
| c1cc2cc(OCC3CCN(CC4CC4)CC3)ccc2[nH]1 | < 30 mg/kg | 112 nM | 34 nM | 2350 nM |  |  |  |  |
| CN(C)c1cccc(OCC2CCN(CC3CC3)CC2)c1.O |  | 1158 nM | 5 nM | 7330 nM | < 10 mg/kg |  |  |  |
| Fc1ccc(OCC2CCN(Cc3ccc4ccccc4c3)CC2)cc1 | 1.7 mg/kg | 118 nM | 51 nM | 4340 nM |  |  |  |  |
| N#Cc1ccc(OCC2CCN(CC3CC3)CC2)cc1 | 1.7 mg/kg | 2818 nM | 10 nM | > 10000 nM |  | 2.6 mg/kg | 29 mg/kg |  |
| COc1ccc(C(O)CC2CCN(Cc3ccccc3)CC2)cc1.Cl (stereo unspecified) | > 30 mg/kg | 187 nM | 20 nM | > 10000 nM |  |  |  |  |
| Cl.Fc1ccc(OCC2CCN(Cc3ccccc3)CC2)cc1.O | 4 mg/kg | 28 nM | 2 nM | 870 nM |  | 8.2 mg/kg |  | > 30 mg/kg |
| CC(C)(C)c1ccc(COCCC2CCN(Cc3ccccc3)CC2)cc1.Cl |  | 939 nM | 4.5 nM | 6750 nM | > 10 mg/kg |  |  |  |
| Cl.Fc1ccc(COCC2CCN(Cc3ccc(Cl)cc3)CC2)cc1 |  | 281 nM | 2 nM |  | < 10 mg/kg |  |  |  |

| SMILES | ED50 (Mus musculus [1]) | Ki [2] | Ki [3] | IC50 (D(2) dopamine receptor) | ED50 (Mus musculus [4]) | ED50 [5] | ED50 (Rattus norvegicus) | ED50 (Mus musculus [6]) |
| --- | --- | --- | --- | --- | --- | --- | --- | --- |
| Cl.Clc1ccc(OCC2CCN(CC3CC3)CC2)c(Cl)c1 | 2.9 mg/kg | 32 nM | 4 nM | 111 nM |  |  |  |  |
| Cl.Clc1ccc(OCC2CCN(Cc3ccccc3)CC2)cc1 | 8 mg/kg | 137 nM | 8.3 nM | 4210 nM |  | 10 mg/kg | > 10 mg/kg |  |
| Cl.Fc1ccc(COCC2CCN(CC3CCCCC3)CC2)cc1 | > 10 mg/kg | 127 nM | 3 nM | 3350 nM |  |  |  |  |
| Cl.Fc1ccc(COCC2CCN(Cc3ccc4ccccc4c3)CC2)cc1 |  | 251 nM |  | 305 nM | > 10 mg/kg |  |  |  |
| Cl.Fc1c(F)c(F)c(OCC2CCN(CC3CC3)CC2)c(F)c1F | 26.2 mg/kg | 3356 nM | 10 nM | 5680 nM |  |  |  |  |
| Cl.c1ccc(CCCCCOCC2CCN(Cc3ccccc3)CC2)cc1 |  | 186 nM | 26 nM | 1850 nM | > 10 mg/kg |  |  |  |
| Cl.c1ccc(CN2CCC(COc3ccc4ccccc4n3)CC2)cc1 |  | 311 nM | 5.6 nM | 6300 nM | < 10 mg/kg |  |  |  |
| Br.COc1ccc(C(=O)CC2CCN(CC3CC3)CC2)cc1 |  | 1883 nM | 55 nM | 1800 nM | > 10 mg/kg |  |  |  |
| Cl.c1ccc(COCC2CCN(Cc3ccccc3)CC2)cc1 |  | > 1000 nM | 4 nM | > 10000 nM | > 10 mg/kg |  |  |  |
| Br.O=C(CC1CCN(CCC2CC2)CC1)c1ccc(F)cc1 | < 10 mg/kg | 12 nM | 11 nM | 220 nM |  |  |  |  |
| Cl.c1ccc(CN2CCC(COC3CCCCC3)CC2)cc1 |  | 1363 nM | 2 nM | > 10000 nM | < 10 mg/kg |  |  |  |
| Cl.O.OC(Cc1ccc(F)cc1)C1CCN(Cc2ccccc2)CC1 (stereo unspecified) | 5 mg/kg | 360 nM | 3 nM | 789 nM |  | > 30 mg/kg |  | > 30 mg/kg |
| Cl.Fc1ccc(COCC2CCN(Cc3cccc4ccccc34)CC2)cc1 | 12 mg/kg | 25 nM | 22 nM | 219 nM |  |  |  |  |
| COC(=O)c1ccc(COCC2CCN(Cc3ccccc3)CC2)cc1.Cl.O | > 30 mg/kg | > 10000 nM | 15 nM | 970 nM |  |  |  |  |
| Cl.Fc1ccc(COCC2CCN(Cc3ccc(-c4ccccc4)cc3)CC2)cc1 |  | > 1000 nM | 14 nM | 818 nM | > 10 mg/kg |  |  |  |
| Cl.c1ccc(CCCCOCC2CCN(Cc3ccccc3)CC2)cc1 |  | 224 nM | 2 nM | 4340 nM | > 10 mg/kg |  |  |  |
| CCCCCN1CCC(COCc2ccc(F)cc2)CC1.Cl |  |  | 9 nM | 1320 nM | < 10 mg/kg |  |  |  |
| Cl.Fc1ccc(OCC2CCN(CCc3ccc(Cl)cc3)CC2)cc1 | 1.7 mg/kg | 26 nM | 5 nM | 368 nM |  | 10 mg/kg | > 10 mg/kg |  |
| Br.CC(C)(C)c1ccc(C(=O)CC2CCN(CC3CC3)CC2)cc1.O | > 30 mg/kg | > 1000 nM | 8 nM | 1570 nM |  |  |  |  |
